{"source": "ChEMBL document CHEMBL4017537", "about": "“Discovery of a Potent and Specific M. tuberculosis Leucyl-tRNA Synthetase Inhibitor: (S)-3-(Aminomethyl)-4-chloro-7-(2-hydroxyethoxy)benzo[c][1,2]oxaborol-1(3H)-ol (GSK656)” (J Med Chem, 2017)", "key": {"[1]": {"test": "AUC (0 to 24 hrs) in C57BL/6 mouse at 30 mg/kg administered as single dose via oral gavage by LC-MS/MS analysis", "type": "ADME, organism-based", "parameters": "time < 24 hr, dose 30 mg/kg, route oral", "settings": "in vivo"}, "[2]": {"test": "Toxicity in mouse administered qd", "settings": "in vivo"}, "[3]": {"test": "Tmax in C57BL/6 mouse at 30 mg/kg administered as single dose via oral gavage measured up to 24 hrs by LC-MS/MS analysis", "type": "ADME, organism-based", "settings": "in vivo", "outline": "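C57BL/6 female mice (18−20 g) got one oral gavage dose of 30 mg/kg in 1% methylcellulose. Peripheral whole blood was sampled from 15 min to 24 h postdose, n = 3 mice per time point, and drug concentrations were measured in blood.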"}, "[4]": {"system": "Mycobacterium tuberculosis", "test": "Antimicrobial activity against Mycobacterium tuberculosis H37Rv infected in C57BL/6J mouse assessed as bacterial load in lungs at 0.3 mg/kg qd administered for 8 consecutive weeks starting from 6 weeks post infection measured 24 hrs post last dose (reference value: 6.4 +/- 0.3 log10CFU)", "type": "functional", "outline": "(§1)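 C57BL/6J mice infected intratracheally with ~10² CFU M. tuberculosis H37Rv. Dosed QD, 7 days/week, for 8 weeks starting 6 weeks post-infection; killed ≥24 h after last dose. Lung homogenates plated on 7H11/10% OADC for 21 days at 37 °C. n = 3 per dose group, 7 for controls; mean (SD); ANOVA with Dunnett's test versus 14-week untreated.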"}, "Mus musculus [5]": {"system": "Mus musculus", "test": "Dose normalized AUC (0 to 24 hrs) in C57BL/6 mouse at 30 mg/kg administered as single dose via oral gavage by LC-MS/MS analysis", "type": "ADME, organism-based", "settings": "in vivo"}, "[6]": {"system": "Mycobacterium tuberculosis", "test": "Antimicrobial activity against Mycobacterium tuberculosis H37Rv infected in C57BL/6J mouse assessed as log reduction in bacterial load in lungs administered qd for 8 consecutive weeks starting from 6 weeks post infection measured 24 hrs post last dose", "type": "functional", "outline": "as §1"}, "[7]": {"system": "Mycobacterium tuberculosis", "test": "Antimicrobial activity against Mycobacterium tuberculosis H37Rv infected in C57BL/6J mouse assessed as bacterial load in lungs at 1 mg/kg qd administered for 8 consecutive weeks starting from 6 weeks post infection measured 24 hrs post last dose (reference value: 6.4 +/- 0.3 log10CFU)", "type": "functional", "outline": "as §1"}, "[8]": {"molecular_target": "Leucine--tRNA ligase, cytoplasmic (Homo sapiens, UniProt Q9P2J5)", "sequence (Q9P2J5 whole entry)": "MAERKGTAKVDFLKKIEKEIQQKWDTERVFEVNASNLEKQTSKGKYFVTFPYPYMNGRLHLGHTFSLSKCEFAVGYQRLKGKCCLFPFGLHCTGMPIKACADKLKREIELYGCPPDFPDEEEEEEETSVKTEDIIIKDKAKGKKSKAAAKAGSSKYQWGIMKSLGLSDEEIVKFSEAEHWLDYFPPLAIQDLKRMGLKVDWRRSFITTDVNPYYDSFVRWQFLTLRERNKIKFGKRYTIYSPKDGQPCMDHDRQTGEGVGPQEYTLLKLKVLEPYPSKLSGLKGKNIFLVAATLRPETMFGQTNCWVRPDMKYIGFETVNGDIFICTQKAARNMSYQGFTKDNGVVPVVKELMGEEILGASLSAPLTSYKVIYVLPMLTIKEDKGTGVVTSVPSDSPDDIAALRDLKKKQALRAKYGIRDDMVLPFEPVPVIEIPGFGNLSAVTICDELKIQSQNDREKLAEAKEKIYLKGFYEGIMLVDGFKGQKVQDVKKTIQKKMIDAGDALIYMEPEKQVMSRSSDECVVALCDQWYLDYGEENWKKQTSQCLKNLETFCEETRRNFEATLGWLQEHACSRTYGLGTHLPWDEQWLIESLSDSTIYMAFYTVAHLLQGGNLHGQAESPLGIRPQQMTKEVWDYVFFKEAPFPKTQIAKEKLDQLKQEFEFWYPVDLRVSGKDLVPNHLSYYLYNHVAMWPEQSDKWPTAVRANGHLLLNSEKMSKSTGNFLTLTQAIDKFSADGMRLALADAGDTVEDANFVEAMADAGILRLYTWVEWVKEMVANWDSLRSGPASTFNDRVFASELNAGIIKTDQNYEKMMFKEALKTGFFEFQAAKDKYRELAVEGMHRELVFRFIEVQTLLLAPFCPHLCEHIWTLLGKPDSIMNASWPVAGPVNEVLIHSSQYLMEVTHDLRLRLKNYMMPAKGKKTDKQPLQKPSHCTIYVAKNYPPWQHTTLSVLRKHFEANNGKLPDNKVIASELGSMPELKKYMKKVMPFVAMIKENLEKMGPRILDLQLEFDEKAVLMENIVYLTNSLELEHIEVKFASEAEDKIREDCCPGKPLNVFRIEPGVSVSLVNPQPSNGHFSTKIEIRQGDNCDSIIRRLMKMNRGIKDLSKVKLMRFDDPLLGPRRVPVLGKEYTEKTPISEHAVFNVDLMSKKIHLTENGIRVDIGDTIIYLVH", "test": "Inhibition of human N-terminal 6His-tagged cytoplasmic LeuRS expressed in Escherichia coli BL21(DE3) assessed as […] after 20 mins by liquid scintillation counting analysis"}, "[9]": {"test": "Volume of distribution at steady state in C57BL/6 mouse at 5.5 mg/kg, iv administered as single dose measured up to 24 hrs by LC-MS/MS analysis", "type": "ADME, organism-based", "settings": "in vivo, read-out: Vdss", "outline": "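C57BL/6 female mice (18−20 g) got one intravenous dose in saline. Whole blood (15 μL) was taken by lateral tail-vein puncture from each of 3 mice at 5, 15 and 30 min and at 1, 2, 4, 8 and 24 h postdose, and drug concentrations were measured in peripheral blood.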"}, "[10]": {"system": "Mycobacterium tuberculosis", "test": "Antimicrobial activity against Mycobacterium tuberculosis H37Rv infected in C57BL/6J mouse assessed as bacterial load in lungs at 30 mg/kg qd administered for 8 consecutive weeks starting from 6 weeks post infection measured 24 hrs post last dose (reference value: 6.4 +/- 0.3 log10CFU)", "type": "functional", "outline": "as §1"}, "Mus musculus [11]": {"system": "Mus musculus", "test": "Dose normalized AUC (0 to infinity) in C57BL/6 mouse at 5.5 mg/kg, iv administered as single dose measured up to 24 hrs by LC-MS/MS analysis", "type": "ADME, organism-based", "settings": "in vivo"}, "[12]": {"test": "Cmax in C57BL/6 mouse at 30 mg/kg administered as single dose via oral gavage measured up to 24 hrs by LC-MS/MS analysis", "type": "ADME, organism-based", "parameters": "dose 30 mg/kg, route oral", "settings": "in vivo"}, "[13]": {"system": "Mycobacterium tuberculosis", "test": "Antimicrobial activity against Mycobacterium tuberculosis H37Rv infected in C57BL/6J mouse assessed as bacterial load in lungs at 10 mg/kg qd administered for 8 consecutive weeks starting from 6 weeks post infection measured 24 hrs post last dose (reference value: 6.4 +/- 0.3 log10CFU)", "type": "functional", "outline": "as §1"}, "[14]": {"test": "AUC (0 to infinity) in C57BL/6 mouse at 5.5 mg/kg, iv administered as single dose measured up to 24 hrs by LC-MS/MS analysis", "type": "ADME, organism-based", "parameters": "dose 5.5 mg/kg, time infinity, route intravenous", "settings": "in vivo"}, "[15]": {"test": "Toxicity in mouse", "type": "organism-based", "settings": "in vivo"}, "[16]": {"test": "Oral bioavailability in C57BL/6 mouse at 30 mg/kg administered as single dose via gavage measured up to 24 hrs by LC-MS/MS analysis", "type": "ADME, organism-based", "settings": "in vivo"}, "[17]": {"system": "Mycobacterium tuberculosis", "test": "Antimicrobial activity against Mycobacterium tuberculosis H37Rv infected in C57BL/6J mouse assessed as bacterial load in lungs at 0.1 mg/kg qd administered for 8 consecutive weeks starting from 6 weeks post infection measured 24 hrs post last dose (reference value: 6.4 +/- 0.3 log10CFU)", "type": "functional", "outline": "as §1"}, "[18]": {"test": "AUC (0 to 24 hrs) in C57BL/6 mouse at 26.1 mg/kg administered as single dose via oral gavage by LC-MS/MS analysis", "type": "ADME, organism-based", "parameters": "dose 26.1 mg/kg, time < 24 hr, route oral", "settings": "in vivo"}, "Mus musculus [19]": {"system": "Mus musculus", "test": "Toxicity in mouse at 150 mg/kg", "type": "organism-based", "settings": "in vivo", "outline": "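Maximum single tolerated dose study: healthy mice each got one dose, and tolerability was judged across escalating dose levels.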"}, "Mus musculus [20]": {"system": "Mus musculus", "test": "Dose normalized AUC (0 to infinity) in C57BL/6 mouse at 28.5 mg/kg, iv administered as single dose measured up to 8 hrs by LC-MS/MS analysis", "type": "ADME, organism-based", "settings": "in vivo"}, "[21]": {"test": "Tmax in CD-1 mouse at 30 mg/kg administered via oral gavage after 24 hrs by LC-MS/MS analysis", "type": "ADME, organism-based", "settings": "in vivo"}, "[22]": {"test": "Cmax in C57BL/6 mouse at 26.1 mg/kg administered as single dose via oral gavage measured up to 24 hrs by LC-MS/MS analysis", "type": "ADME, organism-based", "parameters": "dose 26.1 mg/kg, route oral", "settings": "in vivo"}, "[23]": {"test": "Oral bioavailability in CD-1 mouse at 30 mg/kg administered via gavage after 24 hrs by LC-MS/MS analysis", "type": "ADME, organism-based", "settings": "in vivo"}, "Mus musculus [24]": {"system": "Mus musculus", "test": "Toxicity in mouse at 50 mg/kg, qd", "type": "organism-based", "settings": "in vivo"}, "[25]": {"test": "AUC (0 to infinity) in C57BL/6 mouse at 28.5 mg/kg, iv administered as single dose measured up to 8 hrs by LC-MS/MS analysis", "type": "ADME, organism-based", "parameters": "dose 28.5 mg/kg, time infinity, route intravenous", "settings": "in vivo"}, "[26]": {"test": "Oral bioavailability in C57BL/6 mouse at 26.1 mg/kg administered as single dose via gavage measured up to 24 hrs by LC-MS/MS analysis", "type": "ADME, organism-based", "settings": "in vivo"}, "Mus musculus [27]": {"system": "Mus musculus", "test": "Dose normalized AUC (0 to infinity) in CD-1 mouse at 30 mg/kg, iv after 24 hrs by LC-MS/MS analysis", "type": "ADME, organism-based", "settings": "in vivo"}, "[28]": {"test": "Clearance in C57BL/6 mouse at 28.5 mg/kg, iv administered as single dose measured up to 8 hrs by LC-MS/MS analysis", "type": "ADME, organism-based", "settings": "in vivo"}, "[29]": {"test": "Half life in C57BL/6 mouse at 28.5 mg/kg, iv administered as single dose measured up to 8 hrs by LC-MS/MS analysis", "type": "ADME, organism-based", "settings": "in vivo"}, "Mus musculus [30]": {"system": "Mus musculus", "test": "Dose normalized AUC (0 to 24 hrs) in C57BL/6 mouse at 26.1 mg/kg administered as single dose via oral gavage by LC-MS/MS analysis", "type": "ADME, organism-based", "settings": "in vivo"}, "[31]": {"test": "AUC (0 to infinity) in CD-1 mouse at 30 mg/kg, iv after 24 hrs by LC-MS/MS analysis", "type": "ADME, organism-based", "parameters": "dose 30 mg/kg, route intravenous, time infinity", "settings": "in vivo"}, "[32]": {"test": "AUC (0 to 24 hrs) in CD-1 mouse at 30 mg/kg administered via oral gavage by LC-MS/MS analysis", "type": "ADME, organism-based", "parameters": "dose 30 mg/kg, time < 24 hr, route oral", "settings": "in vivo"}}}
{"smiles": "Cl.NC[C@H]1OB(O)c2c(OCCO)ccc(Cl)c21", "values": [{"measurement": "AUC(0-t) at 24 h", "setting": "[1]", "value": 88200, "unit": "ng·h/mL"}, {"measurement": "MTD", "setting": "[2]", "value": 100, "unit": "mg/kg"}, {"measurement": "Tmax", "setting": "[3]", "value": 54, "unit": "min"}, {"measurement": "Activity", "setting": "[4]", "value": 6, "unit": "log10CFU"}, {"measurement": "AUC/dose", "setting": "Mus musculus [5]", "value": 2.94, "unit": "µg·h/mL"}, {"measurement": "Activity", "setting": "[6]", "value": "Dose-dependent effect"}, {"measurement": "Activity", "setting": "[7]", "value": 4.7, "unit": "log10CFU"}, {"measurement": "IC50", "setting": "[8]", "value": 132, "unit": "µM"}, {"measurement": "Vd", "setting": "[9]", "value": 2.3, "unit": "L/kg"}, {"measurement": "Activity", "setting": "[10]", "value": 4.4, "unit": "log10CFU"}, {"measurement": "AUC/dose", "setting": "Mus musculus [11]", "value": 2.03, "unit": "µg·h/mL/mg/kg"}, {"measurement": "Cmax", "setting": "[12]", "value": 17800, "unit": "ng/mL"}, {"measurement": "Activity", "setting": "[13]", "value": 4.3, "unit": "log10CFU"}, {"measurement": "AUC(0-inf)", "setting": "[14]", "value": 11100, "unit": "ng·h/mL"}, {"measurement": "MTD", "setting": "[15]", "value": 300, "unit": "mg/kg"}, {"measurement": "bioavailability", "setting": "[16]", "value": 100, "unit": "%"}, {"measurement": "Activity", "setting": "[17]", "value": 6.4, "unit": "log10CFU"}]}
{"smiles": "CCOc1ccc(Br)c2c1B(O)O[C@@H]2CN", "values": [{"measurement": "AUC(0-t) at 24 h", "setting": "[18]", "value": 77900, "unit": "ng·h/mL"}, {"measurement": "Activity", "setting": "Mus musculus [19]", "value": "Toxic"}, {"measurement": "AUC/dose", "setting": "Mus musculus [20]", "value": 2.54, "unit": "µg·h/mL/mg/kg"}, {"measurement": "Tmax", "setting": "[21]", "value": 30, "unit": "min"}, {"measurement": "Cmax", "setting": "[22]", "value": 11100, "unit": "ng/mL"}, {"measurement": "bioavailability", "setting": "[23]", "value": 100, "unit": "%"}, {"measurement": "Activity", "setting": "Mus musculus [24]", "value": "Toxic"}, {"measurement": "AUC(0-inf)", "setting": "[25]", "value": 72300, "unit": "ng·h/mL"}, {"measurement": "bioavailability", "setting": "[26]", "value": 100, "unit": "%"}, {"measurement": "AUC/dose", "setting": "Mus musculus [27]", "value": 1.45, "unit": "µg·h/mL/mg/kg"}, {"measurement": "clearance", "setting": "[28]", "value": 6.6, "unit": "mL/min/kg"}, {"measurement": "half-life", "setting": "[29]", "value": 186, "unit": "min"}, {"measurement": "AUC/dose", "setting": "Mus musculus [30]", "value": 2.98, "unit": "µg·h/mL"}, {"measurement": "AUC(0-inf)", "setting": "[31]", "value": 43400, "unit": "ng·h/mL"}, {"measurement": "AUC(0-t) at 24 h", "setting": "[32]", "value": 57600, "unit": "ng·h/mL"}]}
